# Assay results of several laboratories.
# Target: Ephrin type-A receptor 2 (EPHA2, Homo sapiens, UniProt P29317)
Compound,observed,mode,method,concentration,quantity,value
O=C(NC[C@@H]1[C@H]2CN(C(=O)OCc3cc(C(F)(F)F)cc(C(F)(F)F)c3)C[C@@H]12)c1ccc2[nH]nnc2c1,cell-free assay,,competition with immobilised ligand,1 µM,remaining binding,79%
Cc1ccc(C(=O)Nc2ccc(CN3CCN(C)CC3)c(C(F)(F)F)c2)cc1C#Cc1cnc2cccnn12,cell-free assay,,,23.5 nM,remaining signal,8.9%
COc1cc(/C=C/C(=O)CC(=O)/C=C/c2ccc(O)c(OC)c2)ccc1O,enzyme activity,inhibitor,,1 µM,activity vs control,104%
C#Cc1cccc(Nc2ncnc3cc(OCCOC)c(OCCOC)cc23)c1,cell-free assay,,,0.5 µM,remaining signal,91.3%
CS(=O)(=O)Nc1cccc(-c2csc(NC(=O)CSc3nc4nccnc4c(=O)n3CCc3ccccc3)n2)c1,enzyme activity,inhibitor,,10 µM,inhibition,9%
CC(C)(C)c1nc(-c2cccc(NS(=O)(=O)c3c(F)cccc3F)c2F)c(-c2ccnc(N)n2)s1,enzyme activity,inhibitor,radiometric,1 µM,remaining activity,133%
Cc1cnc(NC2CCOCC2)nc1-n1cnc(C(=O)NC(CN)c2cc(F)cc(Cl)c2)c1 (stereo not shown),enzyme activity,inhibitor,radiometric,1 µM,remaining activity,101%
O=C(N1CCS(=O)(=O)CC1)N1C[C@H](c2ccc(OC(F)(F)F)cc2)C[C@H](c2nc(C3CC3)no2)C1,cell-free assay,,competition with immobilised ligand,1 µM,remaining binding,100%
CC(C)(O)[C@H]1CC[C@H](Nc2ccc3ncc(-c4cccc(C(F)(F)F)c4)n3n2)CC1,enzyme activity,inhibitor,,1 µM,remaining activity,93.9%
CC(C)(C)C(=O)c1sc(NC2CCCCC2)nc1N,enzyme activity,inhibitor,,10 µM,remaining activity,106%
CN(c1ncccc1CNc1nc(Nc2ccc3c(c2)CC(=O)N3)ncc1C(F)(F)F)S(C)(=O)=O,enzyme activity,inhibitor,,1 µM,inhibition,29.7%
COc1cc2ncnc(Nc3ccc(Oc4ccccc4)c(C)c3C)c2cc1OC,enzyme activity,inhibitor,,1 µM,inhibition,2%
O=C1NC(=O)c2cc(Nc3ccc(F)cc3)c(Nc3ccc(F)cc3)cc21,cell-free assay,,,0.5 µM,remaining signal,94.3%
CC/C(=N\NC(=O)NCc1cccc(O)c1)c1ccc(O)c(C)c1O,enzyme activity,inhibitor,,0.1 µM,inhibition,3.9%
C[C@@H]1CCN(C(=O)CC#N)C[C@@H]1N(C)c1ncnc2[nH]ccc12,cell-free assay,,,0.5 µM,remaining signal,95.8%
O=C(Nc1cnn(-c2csc(C(=O)NC3COC3)c2)c1)Nc1c(F)cccc1Cl,enzyme activity,inhibitor,,5 µM,remaining activity,97.9%
CCN(CC)CCNC(=O)c1c(C)[nH]c(/C=C2\C(=O)Nc3ccc(F)cc32)c1C,enzyme activity,inhibitor,,0.3 µM,inhibition,-12%
O=C1NC(c2ccccn2)Sc2ccccc21 (stereo not shown),cell-free assay,,competition with immobilised ligand,1 µM,remaining binding,100%
CCCOc1ccc(OC)c(F)c1C(=O)c1ccc(C(=O)N[C@@H]2CNC[C@H]2NC(=O)c2ccc3[nH]ncc3c2)cc1,enzyme activity,inhibitor,,10 µM,remaining activity,69%
CCc1ccccc1C(=O)Nc1n[nH]c2c(C)c(F)c(C3C(C#N)=C(C)N(C)C(C)=C3C#N)cc12,cell-free assay,,competition with immobilised ligand,1 µM,remaining binding,61%
COc1cc(Nc2cnc(C#N)c(O[C@H](C)CN(C)C)n2)ncc1-c1cnn(C)c1,enzyme activity,inhibitor,radiometric,1 µM,remaining activity,59%
Nc1ncnc2occ(-c3ccc(NC(=O)Nc4cc(C(F)(F)F)ccc4F)cc3)c12,cell-free assay,,,20 µM,remaining signal,0%
Cc1ccc(Nc2nccc(N(C)c3ccc4c(C)n(C)nc4c3)n2)cc1S(N)(=O)=O,enzyme activity,inhibitor,,10 µM,inhibition,43%
C[C@@H]1CN(c2cc(-c3nn(C)c4ccc(OC5(C)CC5)cc34)ncn2)C[C@H](C)O1,cell-free assay,,competition with immobilised ligand,1 µM,remaining binding,100%
Cn1c(=O)n(-c2ccc(C(C)(C)C#N)cc2)c2c3cc(-c4cnc5ccccc5c4)ccc3ncc21,enzyme activity,inhibitor,,10 µM,remaining activity,110%
CS(=O)(=O)N1CCCC(NC(=O)[C@H](CCC2CCCCC2)NC(=O)c2ccc(CNc3ncnc4c3nnn4-c3ccccc3)cc2)C1 (stereo partly shown),cell-free assay,,competition with immobilised ligand,0.1 µM,remaining binding,100%
CNC(=O)c1cc(Oc2ccc(NC(=O)Nc3ccc(Cl)c(C(F)(F)F)c3)cc2)ccn1,enzyme activity,inhibitor,,10 µM,inhibition,96%
COc1ccc2c(O[C@@H]3C[C@H]4C(=O)N[C@]5(C(=O)O)CC5/C=C\CCCCC[C@H](NC(=O)OC5CCCC5)C(=O)N4C3)cc(-c3csc(NC(=O)C(C)C)n3)nc2c1C (stereo partly shown),cell-free assay,,competition with immobilised ligand,1 µM,remaining binding,80%
Cc1ccc(NC(=O)c2ccc(C)c(C(F)(F)F)c2)cc1C#Cc1nn(C2CCC(O)CC2)c2ncnc(N)c12 (stereo not shown),cell-free assay,,,10 µM,remaining signal,-3%
COc1ccc2c(c1)O[C@@H](c1ccc(OC)c(OC)c1)C[C@H]2NC(=O)C1(c2ccc3c(c2)OC(F)(F)O3)CC1,cell-free assay,,competition with immobilised ligand,1 µM,remaining binding,95%
CNC(=O)c1cc2c(Oc3ccc(NC(=O)C4(C(=O)Nc5ccc(F)cc5)CC4)cc3)ccnc2cc1OC,enzyme activity,inhibitor,radiometric,1 µM,inhibition,96%
